Assay results published in ChEMBL document CHEMBL4819144, “Structure-activity relationships of pyrimidine nucleotides containing a 5'-α,β-methylene diphosphonate at the P2Y6 receptor” (Bioorg Med Chem Lett, 2021).

Legend:
[1] = target: T1, 5'-nucleotidase (Rattus norvegicus, UniProt P21588); test: Inhibition of rat CD73 using [3H]-AMP as substrate by radiometric assay
T1 sequence (P21588 whole entry): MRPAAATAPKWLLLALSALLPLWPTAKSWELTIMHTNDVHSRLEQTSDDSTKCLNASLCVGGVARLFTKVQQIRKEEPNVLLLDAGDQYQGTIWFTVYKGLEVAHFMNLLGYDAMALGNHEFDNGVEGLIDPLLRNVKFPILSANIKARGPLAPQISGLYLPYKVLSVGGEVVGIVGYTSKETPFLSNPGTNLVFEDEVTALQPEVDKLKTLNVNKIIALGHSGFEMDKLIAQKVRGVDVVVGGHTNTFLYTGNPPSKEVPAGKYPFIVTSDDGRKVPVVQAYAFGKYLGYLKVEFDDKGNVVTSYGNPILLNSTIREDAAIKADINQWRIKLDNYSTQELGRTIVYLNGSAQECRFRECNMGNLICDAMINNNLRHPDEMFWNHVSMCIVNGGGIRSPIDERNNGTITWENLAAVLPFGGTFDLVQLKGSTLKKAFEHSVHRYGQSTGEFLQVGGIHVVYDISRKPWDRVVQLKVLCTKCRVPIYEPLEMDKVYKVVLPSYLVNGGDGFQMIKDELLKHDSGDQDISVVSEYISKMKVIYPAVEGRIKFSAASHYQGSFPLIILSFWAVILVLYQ

[2] = target: T2, P2Y purinoceptor 6 (Homo sapiens, UniProt Q15077); test: Agonist activity at human P2Y6R expressed in 1321N1 cells assessed as calcium mobilization at 3 uM measured by microplate reader method relative to control; assay type: functional, cell-based
How it was run: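 Human P2Y6R stably expressed in 1321N1 astrocytoma cells; fluorescence-based (FLIPR) Ca2+ mobilization read-out; agonist tested at a single 3 µM concentration and expressed as % activation.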

[3] = target: T2, P2Y purinoceptor 6; test: Agonist activity at human P2Y6R expressed in 1321N1 cells assessed as calcium mobilization measured by microplate reader method; assay type: functional, cell-based
[4] = target: T3, P2Y purinoceptor 14 (Homo sapiens, UniProt Q15391); test: Binding affinity to human P2Y14 expressed in CHO cells; assay type: cell-based
T3 sequence (Q15391 whole entry): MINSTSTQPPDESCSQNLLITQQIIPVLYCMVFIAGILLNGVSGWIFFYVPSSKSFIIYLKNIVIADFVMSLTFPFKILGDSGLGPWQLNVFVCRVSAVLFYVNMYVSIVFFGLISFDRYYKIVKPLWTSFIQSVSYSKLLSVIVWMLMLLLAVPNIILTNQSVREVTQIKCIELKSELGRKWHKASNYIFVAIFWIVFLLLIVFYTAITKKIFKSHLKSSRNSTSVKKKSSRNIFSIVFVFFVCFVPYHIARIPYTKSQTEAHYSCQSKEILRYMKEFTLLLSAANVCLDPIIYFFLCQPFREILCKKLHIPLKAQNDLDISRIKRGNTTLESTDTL
How it was run: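 Whole CHO cells stably expressing human P2Y14R; a fluorescent antagonist serves as tracer and binding is read by flow cytometry; IC50 from inhibition of tracer binding.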

[5] = target: T2, P2Y purinoceptor 6; test: Agonist activity at human P2Y6R expressed in 1321N1 cells assessed as calcium mobilization measured by FLIPR method; assay type: functional, cell-based
[6] = target: D(3) dopamine receptor (Homo sapiens) (UniProt P35462); test: Displacement of [3H]-N-methylspiperone from dopamine D3 receptor (unknown origin) at 10 uM relative to control
[7] = target: T3, P2Y purinoceptor 14; test: Agonist activity at human P2Y14 expressed in CHO cells
[8] = target: T2, P2Y purinoceptor 6; test: Agonist activity at human P2Y6R expressed in 1321N1 cells by PLC assay; details: dose 3.0 µM, time 30.0 min
[9] = target: Sigma non-opioid intracellular receptor 1 (Homo sapiens) (UniProt Q99720); test: Displacement of [3H]-Pentazocine from sigma-1 receptor (unknown origin) at 10 uM relative to control
[10] = species on record: Homo sapiens; test: Selectivity ratio of IC50 for human P2Y14 expressed in CHO cells to EC50 for human P2Y6R expressed in 1321N1 cells; assay type: cell-based
How it was run: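 The ratio divides the hP2Y14R IC50 by the hP2Y6R EC50. The IC50 comes from flow-cytometric displacement of a fluorescent antagonist tracer in whole hP2Y14R-CHO cells.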

T2 sequence (Q15077 whole entry): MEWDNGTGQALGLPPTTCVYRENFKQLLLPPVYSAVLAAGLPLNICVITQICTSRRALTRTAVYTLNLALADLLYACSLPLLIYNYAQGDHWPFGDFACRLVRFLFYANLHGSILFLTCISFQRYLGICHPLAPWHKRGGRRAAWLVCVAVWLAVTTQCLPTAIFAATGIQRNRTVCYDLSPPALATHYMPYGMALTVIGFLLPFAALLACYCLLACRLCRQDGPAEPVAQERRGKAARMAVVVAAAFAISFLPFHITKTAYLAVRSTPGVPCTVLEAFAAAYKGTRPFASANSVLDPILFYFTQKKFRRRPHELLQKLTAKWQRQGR
Chain of Sigma non-opioid intracellular receptor 1 (Homo sapiens) (Q99720 whole entry): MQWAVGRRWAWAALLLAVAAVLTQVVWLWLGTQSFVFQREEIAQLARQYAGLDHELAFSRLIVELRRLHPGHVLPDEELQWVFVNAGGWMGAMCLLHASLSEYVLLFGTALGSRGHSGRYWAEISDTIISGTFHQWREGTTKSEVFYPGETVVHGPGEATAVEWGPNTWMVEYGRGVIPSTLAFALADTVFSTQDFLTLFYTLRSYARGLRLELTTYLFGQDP
Chain of D(3) dopamine receptor (Homo sapiens) (P35462 whole entry): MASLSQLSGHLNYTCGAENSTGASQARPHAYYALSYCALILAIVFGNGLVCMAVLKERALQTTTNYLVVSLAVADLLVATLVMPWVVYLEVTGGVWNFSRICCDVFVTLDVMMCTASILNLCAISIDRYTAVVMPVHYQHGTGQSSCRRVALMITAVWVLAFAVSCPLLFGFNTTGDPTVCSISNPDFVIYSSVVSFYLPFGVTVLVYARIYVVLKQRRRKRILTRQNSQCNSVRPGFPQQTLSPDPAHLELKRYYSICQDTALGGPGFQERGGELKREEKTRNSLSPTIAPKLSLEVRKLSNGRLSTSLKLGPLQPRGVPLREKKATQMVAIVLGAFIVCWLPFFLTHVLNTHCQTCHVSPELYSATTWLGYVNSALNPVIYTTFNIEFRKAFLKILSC

Structure (SMILES): CO/N=c1/ccn([C@@H]2O[C@H](COP(=O)(O)CP(=O)(O)O)[C@@H](O)[C@H]2O)c(=O)[nH]1
- IC50 [1]: 257 nM

Structure (SMILES): O=c1cnn([C@@H]2O[C@H](COP(=O)(O)CP(=O)(O)O)[C@@H](O)[C@H]2O)c(=O)[nH]1
- Activity [2]: 5.2%

Structure (SMILES): O=c1[nH]/c(=N\OCc2cccc(Cl)c2)ccn1[C@@H]1O[C@H](COP(=O)(O)CP(=O)(O)O)[C@@H](O)[C@H]1O
- EC50 [3]: 1450 nM
- IC50 [4]: > 100000 nM
- EC50 [5]: 1450 nM

Structure (SMILES): O=c1[nH]c(=O)n([C@@H]2O[C@H](COP(=O)(O)CP(=O)(O)O)[C@@H](O)[C@H]2O)cc1Cl
- IC50 [4]: 16600 nM

Structure (SMILES): Nc1nc(=O)n([C@@H]2O[C@H](COP(=O)(O)CP(=O)(O)O)[C@@H](O)[C@H]2O)cc1F
- Activity [2]: 5.7%

Structure (SMILES): O=c1[nH]/c(=N\OCc2ccc(C(F)(F)F)cc2)ccn1[C@@H]1O[C@H](COP(=O)(O)CP(=O)(O)O)[C@@H](O)[C@H]1O
- IC50 [4]: > 100000 nM
- IC50 [1]: 30 nM

Structure (SMILES): O=c1[nH]/c(=N\OCc2ccccc2)ccn1[C@@H]1O[C@H](COP(=O)(O)CP(=O)(O)O)[C@@H](O)[C@H]1O
- IC50 [1]: 112 nM

Structure (SMILES): Cc1cn([C@@H]2O[C@H](COP(=O)(O)CP(=O)(O)O)[C@@H](O)[C@H]2O)c(=O)[nH]/c1=N/OCc1ccccc1
- IC50 [1]: 321 nM

Structure (SMILES): COC(=O)c1ccc(CO/N=c2/ccn([C@@H]3O[C@H](COP(=O)(O)CP(=O)(O)O)[C@@H](O)[C@H]3O)c(=O)[nH]2)cc1
- EC50 [3]: 1670 nM
- inhibition [6]: 85%

Structure (SMILES): O=c1ccn([C@@H]2O[C@H](COP(=O)(O)CP(=O)(O)O)[C@@H](O)[C@H]2O)c(=O)n1Cc1ccccc1
- Activity [2]: 5.3%

Structure (SMILES): Nc1nc(=O)n([C@@H]2O[C@H](COP(=O)(O)CP(=O)(O)O)[C@@H](O)[C@H]2O)cc1I
- Activity [2]: 3.4%

Structure (SMILES): O=c1[nH]/c(=N\OCc2ccc(Cl)cc2)ccn1[C@@H]1O[C@H](COP(=O)(O)CP(=O)(O)O)[C@@H](O)[C@H]1O
- IC50 [4]: > 100000 nM

Structure (SMILES): Cn1c(=O)n([C@@H]2O[C@H](COP(=O)(O)CP(=O)(O)O)[C@@H](O)[C@H]2O)cc/c1=N/OCc1ccccc1
- Activity [2]: 3.6%

Structure (SMILES): O=c1ccn([C@@H]2O[C@H](COP(=O)(O)CP(=O)(O)O)[C@@H](O)[C@@H]2O)c(=O)[nH]1
- Activity [2]: 2.4%

Structure (SMILES): O=c1[nH]c(=O)n([C@@H]2O[C@H](COP(=O)(O)CP(=O)(O)O)[C@@H](O)[C@H]2O)cc1I
- EC50 [3]: 49.1 nM
- IC50 [1]: 162 nM

Structure (SMILES): O=c1[nH]c(=O)n([C@@H]2O[C@H](COP(=O)(O)CP(=O)(O)O)[C@@H](O)[C@H]2O)cc1F
- IC50 [1]: > 1000 nM

Structure (SMILES): CCCn1c(=O)ccn([C@@H]2O[C@H](COP(=O)(O)CP(=O)(O)O)[C@@H](O)[C@H]2O)c1=O
- Activity [2]: 2.7%

Structure (SMILES): CCn1c(=O)ccn([C@@H]2O[C@H](COP(=O)(O)CP(=O)(O)O)[C@@H](O)[C@H]2O)c1=O
- Activity [2]: 3.5%

Structure (SMILES): O=c1ccn([C@@H]2O[C@H](COP(=O)(O)CP(=O)(O)O)[C@@H](O)[C@H]2O)c(=O)[nH]1
- IC50 [1]: 1830 nM
- EC50 [7]: 11 nM
- EC50 [8]: 339 nM

Structure (SMILES): O=c1[nH]/c(=N\OCc2ccc(S(F)(F)(F)(F)F)cc2)ccn1[C@@H]1O[C@H](COP(=O)(O)CP(=O)(O)O)[C@@H](O)[C@H]1O
- EC50 [3]: 1590 nM
- inhibition [9]: 59%

Structure (SMILES): O=c1ccn([C@@H]2O[C@H](COP(=O)(O)CP(=O)(O)O)[C@@H](O)[C@H]2O)c(=S)[nH]1
- EC50 [8]: 1990 nM

Structure (SMILES): Cc1cn([C@@H]2O[C@H](COP(=O)(O)CP(=O)(O)O)[C@@H](O)[C@H]2O)c(=O)nc1N
- Activity [2]: 3%

Structure (SMILES): O=c1[nH]/c(=N\OCc2ccccc2)ccn1[C@@H]1O[C@H](COP(=O)(O)OP(=O)(O)O)[C@@H](O)[C@H]1O
- EC50 [3]: 793 nM

Structure (SMILES): CCn1c(=O)n([C@@H]2O[C@H](COP(=O)(O)CP(=O)(O)O)[C@@H](O)[C@H]2O)cc/c1=N/OCc1ccccc1
- Activity [2]: 5.7%

Structure (SMILES): CO/N=c1/ccn([C@@H]2O[C@H](COP(=O)(O)OP(=O)(O)O)[C@@H](O)[C@H]2O)c(=O)[nH]1
- EC50 [3]: 493 nM

Structure (SMILES): O=c1[nH]/c(=N/OCc2ccccc2)c(F)cn1[C@@H]1O[C@H](COP(=O)(O)CP(=O)(O)O)[C@@H](O)[C@H]1O
- EC50 [3]: 549 nM
- IC50 [4]: 21500 nM
- EC50 [5]: 549 nM
- IC50 [1]: 85 nM
- Ratio IC50/EC50 [10]: 39

Structure (SMILES): O=c1[nH]c(=O)n([C@@H]2O[C@H](COP(=O)(O)CP(=O)(O)O)[C@@H](O)[C@H]2O)cc1Br
- EC50 [3]: 104 nM
